tested on: CCRF-CEM; assay: Cytotoxicity against human CEM cells after 72 hrs by MTT assay; type: cell-based; conditions: not given

Structure (SMILES)	IC50
COc1ccc(-c2nnc3c(n2)c(-c2cc(OC)c(OC)c(OC)c2)nn3-c2ccccc2OC)cc1	105 µM
COc1ccc(-c2n[nH]c(=O)c(/C(=N/Nc3ccc(Cl)cc3)c3cc(OC)c(OC)c(OC)c3)n2)cc1	20.2 µM
COc1ccc(N/N=C(\c2cc(OC)c(OC)c(OC)c2)c2nc(-c3ccc(Cl)cc3)n[nH]c2=O)cc1	9.49 µM
COc1cc(Cc2nc(-c3ccc(Cl)cc3)n[nH]c2=O)cc(OC)c1OC	12.9 µM
COc1cc(/C=C(/NC(=O)c2ccccc2)C(=O)NN)cc(OC)c1OC	124 µM
COc1ccc(C(=O)N/C(=C/c2cc(OC)c(OC)c(OC)c2)C(=O)NN)cc1	144 µM
COc1cc(/C(=N\Nc2ccccc2)c2nc(-c3ccccc3)n[nH]c2=O)cc(OC)c1OC	10.6 µM
COc1cc(/C=C(/NC(=O)c2cc(OC)c(OC)c(OC)c2)C(=O)NN)cc(OC)c1OC	123 µM
COc1cc(/C=C(/NC(=O)c2ccc(Cl)cc2)C(=O)NN)cc(OC)c1OC	134 µM
COc1ccc(-c2n[nH]c(=O)c(Cc3cc(OC)c(OC)c(OC)c3)n2)cc1	3.15 µM
COc1ccccc1-n1nc(-c2cc(OC)c(OC)c(OC)c2)c2nc(-c3cc(OC)c(OC)c(OC)c3)nnc21	126 µM
COc1cc(N/N=C(\c2cc(OC)c(OC)c(OC)c2)c2nc(-c3cc(OC)c(OC)c(OC)c3)n[nH]c2=O)cc(OC)c1OC	53.8 µM
COc1cc(-c2nnc3c(n2)c(-c2cc(OC)c(OC)c(OC)c2)nn3-c2cc(OC)c(OC)c(OC)c2)cc(OC)c1OC	246 µM
COc1cc(Cc2nc(-c3cc(OC)c(OC)c(OC)c3)n[nH]c2=O)cc(OC)c1OC	38.4 µM
COc1ccc(-c2n[nH]c(=O)c(/C(=N/Nc3ccccc3OC)c3cc(OC)c(OC)c(OC)c3)n2)cc1	54.6 µM
COc1cccc(N/N=C(\c2cc(OC)c(OC)c(OC)c2)c2nc(-c3ccc(Cl)cc3)n[nH]c2=O)c1	11.5 µM
COc1cccc(-n2nc(-c3cc(OC)c(OC)c(OC)c3)c3nc(-c4ccccc4)nnc32)c1	8.41 µM
COc1ccc(-n2nc(-c3cc(OC)c(OC)c(OC)c3)c3nc(-c4ccc(Cl)cc4)nnc32)cc1	226 µM
COc1ccc(-c2nnc3c(n2)c(-c2cc(OC)c(OC)c(OC)c2)nn3-c2ccc(Cl)cc2)cc1	115 µM
COc1ccc(-c2nnc3c(n2)c(-c2cc(OC)c(OC)c(OC)c2)nn3-c2ccccc2)cc1	114 µM

tested on: CCRF-CEM; assay: Cytotoxicity against human daunorubicin-resistant CEM cells after 72 hrs by MTT assay; type: cell-based; conditions: not given
In short: (§1)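 Cells seeded at 2500–30,000 cells/well and left 24 h at 37 °C, 5% CO₂, then fourfold dilution series in duplicate for 72 h. MTT for 4 h, formazan dissolved in 10% SDS (pH 5.5), OD read at 540 nm against controls. Mean of three independent experiments.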

Structure (SMILES)	IC50
COc1ccc(-c2nnc3c(n2)c(-c2cc(OC)c(OC)c(OC)c2)nn3-c2ccccc2OC)cc1	119 µM
COc1ccc(-c2n[nH]c(=O)c(/C(=N/Nc3ccc(Cl)cc3)c3cc(OC)c(OC)c(OC)c3)n2)cc1	50.1 µM
COc1ccc(N/N=C(\c2cc(OC)c(OC)c(OC)c2)c2nc(-c3ccc(Cl)cc3)n[nH]c2=O)cc1	9.16 µM
COc1cc(Cc2nc(-c3ccc(Cl)cc3)n[nH]c2=O)cc(OC)c1OC	14.6 µM
COc1cc(/C=C(/NC(=O)c2ccccc2)C(=O)NN)cc(OC)c1OC	121 µM
COc1ccc(C(=O)N/C(=C/c2cc(OC)c(OC)c(OC)c2)C(=O)NN)cc1	147 µM
COc1cc(/C(=N\Nc2ccccc2)c2nc(-c3ccccc3)n[nH]c2=O)cc(OC)c1OC	18.2 µM
COc1cc(/C=C(/NC(=O)c2cc(OC)c(OC)c(OC)c2)C(=O)NN)cc(OC)c1OC	126 µM
COc1cc(/C=C(/NC(=O)c2ccc(Cl)cc2)C(=O)NN)cc(OC)c1OC	130 µM
COc1ccc(-c2n[nH]c(=O)c(Cc3cc(OC)c(OC)c(OC)c3)n2)cc1	13.3 µM
COc1ccccc1-n1nc(-c2cc(OC)c(OC)c(OC)c2)c2nc(-c3cc(OC)c(OC)c(OC)c3)nnc21	125 µM
COc1cc(N/N=C(\c2cc(OC)c(OC)c(OC)c2)c2nc(-c3cc(OC)c(OC)c(OC)c3)n[nH]c2=O)cc(OC)c1OC	158 µM
COc1cc(-c2nnc3c(n2)c(-c2cc(OC)c(OC)c(OC)c2)nn3-c2cc(OC)c(OC)c(OC)c2)cc(OC)c1OC	201 µM
COc1cc(Cc2nc(-c3cc(OC)c(OC)c(OC)c3)n[nH]c2=O)cc(OC)c1OC	129 µM
COc1ccc(-c2n[nH]c(=O)c(/C(=N/Nc3ccccc3OC)c3cc(OC)c(OC)c(OC)c3)n2)cc1	141 µM
COc1cccc(N/N=C(\c2cc(OC)c(OC)c(OC)c2)c2nc(-c3ccc(Cl)cc3)n[nH]c2=O)c1	133 µM
COc1cccc(-n2nc(-c3cc(OC)c(OC)c(OC)c3)c3nc(-c4ccccc4)nnc32)c1	99.3 µM
COc1ccc(-n2nc(-c3cc(OC)c(OC)c(OC)c3)c3nc(-c4ccc(Cl)cc4)nnc32)cc1	139 µM
COc1ccc(-c2nnc3c(n2)c(-c2cc(OC)c(OC)c(OC)c2)nn3-c2ccc(Cl)cc2)cc1	118 µM
COc1ccc(-c2nnc3c(n2)c(-c2cc(OC)c(OC)c(OC)c2)nn3-c2ccccc2)cc1	114 µM

tested on: K562; assay: Cytotoxicity against human K562 cells after 72 hrs by MTT assay; type: functional, cell-based; conditions: K562, 72 h

Structure (SMILES)	IC50
COc1ccc(-c2nnc3c(n2)c(-c2cc(OC)c(OC)c(OC)c2)nn3-c2ccccc2OC)cc1	178 µM
COc1ccc(-c2n[nH]c(=O)c(/C(=N/Nc3ccc(Cl)cc3)c3cc(OC)c(OC)c(OC)c3)n2)cc1	41.3 µM
COc1ccc(N/N=C(\c2cc(OC)c(OC)c(OC)c2)c2nc(-c3ccc(Cl)cc3)n[nH]c2=O)cc1	7.5 µM
COc1cc(Cc2nc(-c3ccc(Cl)cc3)n[nH]c2=O)cc(OC)c1OC	9.63 µM
COc1cc(/C=C(/NC(=O)c2ccccc2)C(=O)NN)cc(OC)c1OC	162 µM
COc1ccc(C(=O)N/C(=C/c2cc(OC)c(OC)c(OC)c2)C(=O)NN)cc1	172 µM
COc1cc(/C(=N\Nc2ccccc2)c2nc(-c3ccccc3)n[nH]c2=O)cc(OC)c1OC	11.5 µM
COc1cc(/C=C(/NC(=O)c2cc(OC)c(OC)c(OC)c2)C(=O)NN)cc(OC)c1OC	160 µM
COc1cc(/C=C(/NC(=O)c2ccc(Cl)cc2)C(=O)NN)cc(OC)c1OC	166 µM
COc1ccc(-c2n[nH]c(=O)c(Cc3cc(OC)c(OC)c(OC)c3)n2)cc1	3.07 µM
COc1ccccc1-n1nc(-c2cc(OC)c(OC)c(OC)c2)c2nc(-c3cc(OC)c(OC)c(OC)c3)nnc21	182 µM
COc1cc(N/N=C(\c2cc(OC)c(OC)c(OC)c2)c2nc(-c3cc(OC)c(OC)c(OC)c3)n[nH]c2=O)cc(OC)c1OC	94.3 µM
COc1cc(-c2nnc3c(n2)c(-c2cc(OC)c(OC)c(OC)c2)nn3-c2cc(OC)c(OC)c(OC)c2)cc(OC)c1OC	241 µM
COc1cc(Cc2nc(-c3cc(OC)c(OC)c(OC)c3)n[nH]c2=O)cc(OC)c1OC	82.1 µM
COc1ccc(-c2n[nH]c(=O)c(/C(=N/Nc3ccccc3OC)c3cc(OC)c(OC)c(OC)c3)n2)cc1	148 µM
COc1cccc(N/N=C(\c2cc(OC)c(OC)c(OC)c2)c2nc(-c3ccc(Cl)cc3)n[nH]c2=O)c1	41.8 µM
COc1cccc(-n2nc(-c3cc(OC)c(OC)c(OC)c3)c3nc(-c4ccccc4)nnc32)c1	117 µM
COc1ccc(-n2nc(-c3cc(OC)c(OC)c(OC)c3)c3nc(-c4ccc(Cl)cc4)nnc32)cc1	248 µM
COc1ccc(-c2nnc3c(n2)c(-c2cc(OC)c(OC)c(OC)c2)nn3-c2ccc(Cl)cc2)cc1	203 µM
COc1ccc(-c2nnc3c(n2)c(-c2cc(OC)c(OC)c(OC)c2)nn3-c2ccccc2)cc1	166 µM

tested on: K562; assay: Cytotoxicity against human paclitaxel-resistant K562 cells after 72 hrs by MTT assay; type: functional, cell-based; conditions: K562, 72 h; in short: as §1

Structure (SMILES)	IC50
COc1ccc(-c2nnc3c(n2)c(-c2cc(OC)c(OC)c(OC)c2)nn3-c2ccccc2OC)cc1	155 µM
COc1ccc(-c2n[nH]c(=O)c(/C(=N/Nc3ccc(Cl)cc3)c3cc(OC)c(OC)c(OC)c3)n2)cc1	238 µM
COc1ccc(N/N=C(\c2cc(OC)c(OC)c(OC)c2)c2nc(-c3ccc(Cl)cc3)n[nH]c2=O)cc1	8.33 µM
COc1cc(Cc2nc(-c3ccc(Cl)cc3)n[nH]c2=O)cc(OC)c1OC	24.7 µM
COc1cc(/C=C(/NC(=O)c2ccccc2)C(=O)NN)cc(OC)c1OC	162 µM
COc1ccc(C(=O)N/C(=C/c2cc(OC)c(OC)c(OC)c2)C(=O)NN)cc1	167 µM
COc1cc(/C(=N\Nc2ccccc2)c2nc(-c3ccccc3)n[nH]c2=O)cc(OC)c1OC	19.3 µM
COc1cc(/C=C(/NC(=O)c2cc(OC)c(OC)c(OC)c2)C(=O)NN)cc(OC)c1OC	153 µM
COc1cc(/C=C(/NC(=O)c2ccc(Cl)cc2)C(=O)NN)cc(OC)c1OC	174 µM
COc1ccc(-c2n[nH]c(=O)c(Cc3cc(OC)c(OC)c(OC)c3)n2)cc1	19.9 µM
COc1ccccc1-n1nc(-c2cc(OC)c(OC)c(OC)c2)c2nc(-c3cc(OC)c(OC)c(OC)c3)nnc21	156 µM
COc1cc(N/N=C(\c2cc(OC)c(OC)c(OC)c2)c2nc(-c3cc(OC)c(OC)c(OC)c3)n[nH]c2=O)cc(OC)c1OC	118 µM
COc1cc(-c2nnc3c(n2)c(-c2cc(OC)c(OC)c(OC)c2)nn3-c2cc(OC)c(OC)c(OC)c2)cc(OC)c1OC	250 µM
COc1cc(Cc2nc(-c3cc(OC)c(OC)c(OC)c3)n[nH]c2=O)cc(OC)c1OC	138 µM
COc1ccc(-c2n[nH]c(=O)c(/C(=N/Nc3ccccc3OC)c3cc(OC)c(OC)c(OC)c3)n2)cc1	250 µM
COc1cccc(N/N=C(\c2cc(OC)c(OC)c(OC)c2)c2nc(-c3ccc(Cl)cc3)n[nH]c2=O)c1	26.3 µM
COc1cccc(-n2nc(-c3cc(OC)c(OC)c(OC)c3)c3nc(-c4ccccc4)nnc32)c1	159 µM
COc1ccc(-n2nc(-c3cc(OC)c(OC)c(OC)c3)c3nc(-c4ccc(Cl)cc4)nnc32)cc1	250 µM
COc1ccc(-c2nnc3c(n2)c(-c2cc(OC)c(OC)c(OC)c2)nn3-c2ccc(Cl)cc2)cc1	232 µM
COc1ccc(-c2nnc3c(n2)c(-c2cc(OC)c(OC)c(OC)c2)nn3-c2ccccc2)cc1	203 µM

tested on: A549; assay: Cytotoxicity against human A549 cells after 72 hrs by MTT assay; type: functional, cell-based; conditions: A549, 72 h

Structure (SMILES)	IC50
COc1ccc(-c2nnc3c(n2)c(-c2cc(OC)c(OC)c(OC)c2)nn3-c2ccccc2OC)cc1	6.58 µM
COc1ccc(-c2n[nH]c(=O)c(/C(=N/Nc3ccc(Cl)cc3)c3cc(OC)c(OC)c(OC)c3)n2)cc1	18.5 µM
COc1ccc(N/N=C(\c2cc(OC)c(OC)c(OC)c2)c2nc(-c3ccc(Cl)cc3)n[nH]c2=O)cc1	2.34 µM
COc1cc(Cc2nc(-c3ccc(Cl)cc3)n[nH]c2=O)cc(OC)c1OC	15.8 µM
COc1cc(/C=C(/NC(=O)c2ccccc2)C(=O)NN)cc(OC)c1OC	164 µM
COc1ccc(C(=O)N/C(=C/c2cc(OC)c(OC)c(OC)c2)C(=O)NN)cc1	134 µM
COc1cc(/C(=N\Nc2ccccc2)c2nc(-c3ccccc3)n[nH]c2=O)cc(OC)c1OC	7.14 µM
COc1cc(/C=C(/NC(=O)c2cc(OC)c(OC)c(OC)c2)C(=O)NN)cc(OC)c1OC	103 µM
COc1cc(/C=C(/NC(=O)c2ccc(Cl)cc2)C(=O)NN)cc(OC)c1OC	161 µM
COc1ccc(-c2n[nH]c(=O)c(Cc3cc(OC)c(OC)c(OC)c3)n2)cc1	9.31 µM
COc1ccccc1-n1nc(-c2cc(OC)c(OC)c(OC)c2)c2nc(-c3cc(OC)c(OC)c(OC)c3)nnc21	15 µM
COc1cc(N/N=C(\c2cc(OC)c(OC)c(OC)c2)c2nc(-c3cc(OC)c(OC)c(OC)c3)n[nH]c2=O)cc(OC)c1OC	162 µM
COc1cc(-c2nnc3c(n2)c(-c2cc(OC)c(OC)c(OC)c2)nn3-c2cc(OC)c(OC)c(OC)c2)cc(OC)c1OC	194 µM
COc1cc(Cc2nc(-c3cc(OC)c(OC)c(OC)c3)n[nH]c2=O)cc(OC)c1OC	117 µM
COc1ccc(-c2n[nH]c(=O)c(/C(=N/Nc3ccccc3OC)c3cc(OC)c(OC)c(OC)c3)n2)cc1	250 µM
COc1cccc(N/N=C(\c2cc(OC)c(OC)c(OC)c2)c2nc(-c3ccc(Cl)cc3)n[nH]c2=O)c1	8.32 µM
COc1cccc(-n2nc(-c3cc(OC)c(OC)c(OC)c3)c3nc(-c4ccccc4)nnc32)c1	0.61 µM
COc1ccc(-n2nc(-c3cc(OC)c(OC)c(OC)c3)c3nc(-c4ccc(Cl)cc4)nnc32)cc1	113 µM
COc1ccc(-c2nnc3c(n2)c(-c2cc(OC)c(OC)c(OC)c2)nn3-c2ccc(Cl)cc2)cc1	113 µM
COc1ccc(-c2nnc3c(n2)c(-c2cc(OC)c(OC)c(OC)c2)nn3-c2ccccc2)cc1	78.8 µM
